Columns and labels:
[1] = target: 53BP1 tandem tudor domain (Homo sapiens, UniProt Q12888); assay: Isothermal titration calorimetry; format: binding; settings: ITC
[2] = test system: U2OS cells; assay: 53BP1 and γH2AX foci formation after ionizing radiation; format: cell-based
[3] = target: GFP fusion protein containing the 53BP1 tudor domains (Homo sapiens, UniProt Q12888); assay: Fluorescence recovery after photobleaching; format: cell-based; settings: FRAP before or after ionizing radiation (10 Gy)
[4] = target: 53BP1 D1521A mutant (Homo sapiens, UniProt Q12888, D1521A); assay: ITC with active site mutant; format: binding; settings: Kme pocket mutant, listed as UNC2170
[5] = target: endogenous 53BP1 (Homo sapiens, UniProt Q12888); assay: Chromatin release assay in HEK293 cell lysates; format: biochemical; settings: 2 hours at room temperature
Method in brief: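 HEK293 cells were lysed in EBC-1 (Tris pH 7.5, 100 mM NaCl, 0.5% NP-40, 1 mM EDTA). Washed nuclei were held 30 min in EBC-2 (Tris pH 7.5, 300 mM NaCl, 5 mM CaCl2), and the insoluble chromatin was pelleted and resuspended in EBC-2. Chromatin was exposed to test compound 2 h at RT. The supernatant (soluble) and the sonicated pellet (chromatin-bound) were western blotted for 53BP1, with histone H3 as loading control.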

[6] = target: tudor domain of 53BP1 (Homo sapiens, UniProt Q12888); assay: 1H-15N HSQC NMR of 53BP1 tudor domain; format: binding; settings: 10-fold molar excess of ligand
[7] = CellTiter-Glo luminescent cell-viability assay; format: cell-based
[8] = test system: Caco-2 cell; assay: Bi-directional Caco-2 cell permeability assay; format: in vitro ADME
[9] = target: 53BP1 (Homo sapiens, UniProt Q12888); assay: AlphaScreen Kme reader panel: 53BP1; format: binding
Method in brief: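 Compound serially diluted 3-fold over 10 points in DMSO, top final 100 µM, and preincubated 30 min at RT with His-tagged reader protein–peptide mix in 20 mM Tris pH 8.0, 25 mM NaCl, 2 mM DTT, 0.05% Tween-20. Streptavidin donor/nickel-chelate acceptor bead mix (45 µg/mL) then added for 30 min, dark, RT, and AlphaScreen signal read. The same format was used across the Kme reader panel. IC50 is the mean of ≥3 values ± SD.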

[10] = test system: Naive IgM+ B cells; assay: Class switch recombination; format: cell-based, mouse; settings: 300 µM

53BP1, sequence (Q12888 1484-1603 limits assumed): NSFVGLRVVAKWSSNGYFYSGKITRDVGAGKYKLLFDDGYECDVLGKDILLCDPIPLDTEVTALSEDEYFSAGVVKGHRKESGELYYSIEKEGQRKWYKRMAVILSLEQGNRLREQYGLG
endogenous 53BP1, sequence (Q12888 whole entry): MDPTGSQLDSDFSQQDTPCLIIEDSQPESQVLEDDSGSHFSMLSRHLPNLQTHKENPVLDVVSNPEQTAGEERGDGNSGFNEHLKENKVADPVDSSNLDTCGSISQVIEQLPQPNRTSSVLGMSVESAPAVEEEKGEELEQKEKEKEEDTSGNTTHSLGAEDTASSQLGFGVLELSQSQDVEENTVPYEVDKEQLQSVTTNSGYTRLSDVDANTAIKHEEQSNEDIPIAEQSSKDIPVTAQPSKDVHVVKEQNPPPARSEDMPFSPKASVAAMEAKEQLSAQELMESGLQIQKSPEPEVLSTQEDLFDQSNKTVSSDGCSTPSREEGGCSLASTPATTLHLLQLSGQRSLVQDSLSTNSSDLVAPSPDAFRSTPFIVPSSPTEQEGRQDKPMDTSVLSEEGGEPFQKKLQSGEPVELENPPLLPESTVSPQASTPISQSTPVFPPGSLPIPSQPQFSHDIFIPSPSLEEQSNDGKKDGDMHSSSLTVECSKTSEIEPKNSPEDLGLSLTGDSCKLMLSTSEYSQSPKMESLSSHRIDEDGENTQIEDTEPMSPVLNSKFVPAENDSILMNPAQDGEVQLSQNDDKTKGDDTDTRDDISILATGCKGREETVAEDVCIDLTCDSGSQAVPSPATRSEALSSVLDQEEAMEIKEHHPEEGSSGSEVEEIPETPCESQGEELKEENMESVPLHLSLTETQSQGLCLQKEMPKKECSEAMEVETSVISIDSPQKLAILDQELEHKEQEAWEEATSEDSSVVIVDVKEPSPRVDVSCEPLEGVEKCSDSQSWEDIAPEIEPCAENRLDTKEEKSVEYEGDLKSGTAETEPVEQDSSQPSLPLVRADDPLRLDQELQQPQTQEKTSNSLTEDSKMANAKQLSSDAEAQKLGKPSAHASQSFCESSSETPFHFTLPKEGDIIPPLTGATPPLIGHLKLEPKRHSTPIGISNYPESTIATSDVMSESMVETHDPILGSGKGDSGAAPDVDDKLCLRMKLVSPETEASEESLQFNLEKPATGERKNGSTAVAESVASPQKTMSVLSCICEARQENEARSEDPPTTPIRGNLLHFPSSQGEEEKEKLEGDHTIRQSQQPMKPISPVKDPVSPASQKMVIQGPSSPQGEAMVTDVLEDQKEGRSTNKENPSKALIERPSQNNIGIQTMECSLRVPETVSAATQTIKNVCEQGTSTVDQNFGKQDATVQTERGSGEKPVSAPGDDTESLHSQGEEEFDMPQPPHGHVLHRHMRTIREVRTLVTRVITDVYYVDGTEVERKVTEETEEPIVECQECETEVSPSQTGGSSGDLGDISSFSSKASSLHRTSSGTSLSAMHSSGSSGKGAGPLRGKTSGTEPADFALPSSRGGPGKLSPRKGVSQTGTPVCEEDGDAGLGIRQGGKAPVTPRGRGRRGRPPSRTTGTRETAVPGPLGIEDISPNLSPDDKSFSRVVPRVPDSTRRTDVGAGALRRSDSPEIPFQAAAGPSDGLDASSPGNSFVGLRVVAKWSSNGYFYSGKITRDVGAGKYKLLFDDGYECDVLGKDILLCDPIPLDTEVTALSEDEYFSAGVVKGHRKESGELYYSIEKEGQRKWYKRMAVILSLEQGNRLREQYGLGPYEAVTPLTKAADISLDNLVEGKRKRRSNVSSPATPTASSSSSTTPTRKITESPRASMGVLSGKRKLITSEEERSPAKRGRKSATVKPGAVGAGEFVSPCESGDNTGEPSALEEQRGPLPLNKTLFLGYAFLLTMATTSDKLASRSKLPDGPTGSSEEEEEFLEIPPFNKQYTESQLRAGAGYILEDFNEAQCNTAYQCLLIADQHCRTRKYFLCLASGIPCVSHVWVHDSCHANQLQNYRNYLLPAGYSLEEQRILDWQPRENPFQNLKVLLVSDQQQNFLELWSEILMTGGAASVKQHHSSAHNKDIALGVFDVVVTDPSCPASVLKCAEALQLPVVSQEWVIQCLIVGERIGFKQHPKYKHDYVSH
GFP fusion protein containing the 53BP1 tudor domains, sequence (Q12888 1484-1603 limits assumed): as the sequence (Q12888 1484-1603 limits assumed) above
53BP1 tandem tudor domain, sequence (Q12888 1484-1603 limits assumed): as above
tudor domain of 53BP1, sequence (Q12888 1484-1603 limits assumed): as above
53BP1 D1521A mutant, sequence (Q12888 1484-1603 D1521A limits assumed): as the sequence (Q12888 1484-1603 limits assumed) above, with D38A counted along it

Row | Kd against the 53BP1 tandem tudor domain [1] | Compound | γH2AX foci ([2]; after compound treatment) | extent of endogenous 53BP1 foci formed following irradiation ([2]; pretreatment 1 hour, 100 – 300 µM, 5 Gy) | apparent residence time of GFP-53BP1 tudor fusion protein [3] | binding to 53BP1 D1521A mutant [4] | lowest concentration at which partial release of 53BP1 was detected [5] | changes in chemical shifts of 53BP1 tudor domain [6] | concentration at which cell toxicity begins to take effect [7] | cell permeability [8] | ligand efficiency [9] | lipophilic ligand efficiency [9] | selectivity for 53BP1 as compared to other Kme binding proteins tested ([9]; versus nine other Kme reader proteins, AlphaScreen) | cell viability of B cells undergoing CSR [10]
1 | no measurable affinity | CN(CCCNC(=O)c1cccc(Br)c1)C(C)(C)C [Compound 4] |  |  |  |  |  |  |  |  |  |  |  | 
2 |  | CC(C)(C)NCCCNC(=O)c1cccc(Br)c1 [Compound 1] | no changes were observed | did not significantly decrease | did not affect | abrogated | 10 µM | Extensive changes in chemical shifts were observed | > 10000 µM | highly cell permeant | 0.35 | 1.5 | at least 17 fold | reduction in cell viability

Reference: article PMC4402254 (ACS chemical biology, 2015)
